From the array DNA melting data of Ke et al. (doi:10.1101/2024.01.08.574731)

What was measured:
[1] = melting temperature; fluorescence melt of hairpins on a sequencing array, two-state fit, raised by 9.35 °C to match UV melts; conditions: sodium 0.088 M
How it was run: (§1)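 Cy3 signals were normalised both to pre-quench Cy3 and to control constructs. They came from library hairpins carrying annealed Cy3 and quencher oligos on a sequenced MiSeq flow cell, imaged in 50 mM Na-HEPES pH 8.0, 25 mM NaCl, in 2.5 °C steps up to 60 °C. Bootstrapped two-state fits gave melting temperature and folding enthalpy, and four replicates were combined by inverse variance. Fitted temperatures were then raised by 9.35 °C to match UV melts.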

[2] = folding enthalpy; higher = less favourable; fluorescence melt of hairpins on a sequencing array, two-state fit; conditions: sodium 0.088 M
How it was run: as §1

Sequence	Tm [1] [°C]	folding enthalpy [2] [kcal/mol]
GATCTTGTATAAGATC ((((((....))))))	50.5	-37.7
CGTACGGAAACGTGAACG ((((((....)))..)))	37.4	-15.1
GGGACTGGAAACGGTTCC ((.((.(....).)).))	42	-18.9
GATCCGTGCGCGGATC ((((((....))))))	65	-48.4
GGGATGACGAAAGTCCCC (((..(((....))))))	42.9	-18.4
GCCCCGCGAAAGCGAAGC ((..(((....)))..))	39.2	-8.06
GGCCTTGGAAACAGGGTC (.((.((....)).)).)	37.6	-25
GCATGACGAAAGTCGTGC (((.(((....))).)))	63.6	-42
GGTCGTGGAAACATGACC ((((.((....)).))))	56.5	-34
GTAATCGAAAGATGTAC ((((((....))).)))	30.8	-16.9
GATCGCAGCTGCGATC ((((((....))))))	69.3	-41
GACTGTGCGAAAGCAGTC (((..(((....))))))	45.1	-18
GATGAACGAAAGTTGATC (((.(((....))).)))	38.1	-22.7
GATCTTGGTAAGATC ((((((...))))))	43.2	-29
GGCCCCGAAAGGGTGCC ((((((....))).)))	66.1	-23.3
GCGTGATAACGC ((((....))))	69.3	-26.9
GCGGACTGCCGC ((((....))))	54.5	-24.5
GTAGCCGAAAGGCGATAC ((((((....)))..)))	41.3	-9.43
GATCCCCCGGGGGATC ((((((....))))))	66	-41.4
GGTGGTCGAAAGACACC (((.(((....))))))	54.8	-17.5
GGTGCGCCGAAAGGCACC (((..(((....))))))	51.6	-13.2
GATCAGAGTTCTGATC ((((((....))))))	50.5	-36.6
GGGGCCGAAAGGCTTCCC ((((((....)))..)))	46.4	-13.5

Sequence	Tm [1] [°C]	folding enthalpy [2] [kcal/mol]
GCGGAGGCCCGC ((((....))))	53.8	-17.4
GATCGTCCCCACGATC ((((((....))))))	53.9	-41.8
GCGTTACGAAAGTAGCGC (((.(((....))).)))	64.4	-39.7
GCGCCGACGAAAGTCCGC (((..(((....))))))	50	-19.8
GCGGATATCCGC ((((....))))	56.7	-33.9
GCAGATGGAAACATCCGC ((.((((....)))).))	42.5	-23.9
GCAAATGGAAACACTTGC ((((.((....)).))))	33.9	-31.5
GCTGCCGAAAGGCGCAGC ((((((....)))..)))	51.3	-13.6
GGCTACGAAAGTATCGCC ((((((....)))..)))	40.6	-22.5
GGTCCGACGAAAGTCACC (((..(((....))))))	28.4	-14.1
GTTCGGGAAACCGAAC ((((((....))))))	61.1	-38.1
GAGTGTGAAAACACTC ((((((....))))))	60.9	-35
GCAAGGCCGAAAGGCTGC (((..(((....))))))	51.6	-14.8
GAACGCGAAAGCGCATTC ((((((....)))..)))	25.9	-7.58
GGTTATGCGAAAGCAACC (((..(((....))))))	38.3	-15.1
CGCTCGGAAACGAATGCG ((((((....)))..)))	45	-23.3
GGCTCAGGAAACTAAGCC ((((.((....)).))))	39	-29.1
GCGCAGCGAAAGCTCCGC (((.(((....))).)))	44.7	-34.1
GCAACGGCGAAAGCCTGC (((..(((....))))))	47	-15.2
GGGCGAGGAAACTTGCCC ((((.((....)).))))	59.1	-45.6
GTCCTGGGAAACTAGGAC (((((.(....).)))))	49.1	-42.9
GTTTACACGAAAGTGAAC (((..(((....))))))	25.7	-11.9
GGTCCGGGAAACTGGACC (((((.(....).)))))	58.8	-45.3

Sequence	Tm [1] [°C]	folding enthalpy [2] [kcal/mol]
GGCCCTCGAAAGAGAGCC (((.(((....))).)))	53.3	-46.6
GGGGCATCGAAAGATCCC (((..(((....))))))	48.4	-21.9
GGGGTGGGAAACTGCCCC ((((..(....)..))))	51.7	-30.2
GTAGTTGGAAACGACTAC (((((.(....).)))))	45.8	-26.4
GATGCCGGAAACGACACC (.((.((....)).)).)	24.4	-13.5
GGCAATGCGAAAGCAGCC (((..(((....))))))	57.6	-17.7
GTCGTCACGAAAGTGGAC (((..(((....))))))	37.5	-13.3
GGTAATGGAAACATTACC (((((((....)))))))	55.9	-42.8
GCTGGGGCGAAAGCCAGC (((..(((....))))))	55.3	-16.8
GTAATACGAAAGTATAC (((.(((....))))))	34.5	-16
GATCCCGAAAGGGTCATC ((((((....)))..)))	42.8	-12.1
GCCGTGGGAAACTACGGC (((((.(....).)))))	61.1	-42.8
GGTTTTCCGAAAGGAACC (((..(((....))))))	31.1	-12.1
GCGAAATATCGC ((((....))))	45.2	-18.6
GATCTACCACTAGATC ((((((....))))))	39.7	-30.6
TGCCTGAAAAGGCA (((((....)))))	59.1	-17.5
CCTTGGAAACAAGG (((((....)))))	47.2	-15.7
GGGCCAGGAAACCGACCC (((.(.(....).).)))	34.6	-20.9
GACTACGAAAGTAGTGTC ((((((....)))..)))	50.4	-15.4
GGCTTAGGAAACCAAGCC (((((.(....).)))))	47.4	-31.4
GATCCACGAGTGGATC ((((((....))))))	62.8	-39.8
GGGACGGGAAACTGTCCC (((((.(....).)))))	57.8	-39.8
GATCTTCACAAAGATC ((((((....))))))	44.9	-28.9
